ChEMBL document CHEMBL1146064, “Design, synthesis, and biological evaluation of semicarbazide-sensitive amine oxidase (SSAO) inhibitors with anti-inflammatory activity” (J Med Chem, 2006)

Assays:
[1] = target: T1, Amine oxidase [copper-containing] 3 (Rattus norvegicus, UniProt O08590); assay: Inhibition of SSAO in rat lung
T1 sequence (O08590 whole entry): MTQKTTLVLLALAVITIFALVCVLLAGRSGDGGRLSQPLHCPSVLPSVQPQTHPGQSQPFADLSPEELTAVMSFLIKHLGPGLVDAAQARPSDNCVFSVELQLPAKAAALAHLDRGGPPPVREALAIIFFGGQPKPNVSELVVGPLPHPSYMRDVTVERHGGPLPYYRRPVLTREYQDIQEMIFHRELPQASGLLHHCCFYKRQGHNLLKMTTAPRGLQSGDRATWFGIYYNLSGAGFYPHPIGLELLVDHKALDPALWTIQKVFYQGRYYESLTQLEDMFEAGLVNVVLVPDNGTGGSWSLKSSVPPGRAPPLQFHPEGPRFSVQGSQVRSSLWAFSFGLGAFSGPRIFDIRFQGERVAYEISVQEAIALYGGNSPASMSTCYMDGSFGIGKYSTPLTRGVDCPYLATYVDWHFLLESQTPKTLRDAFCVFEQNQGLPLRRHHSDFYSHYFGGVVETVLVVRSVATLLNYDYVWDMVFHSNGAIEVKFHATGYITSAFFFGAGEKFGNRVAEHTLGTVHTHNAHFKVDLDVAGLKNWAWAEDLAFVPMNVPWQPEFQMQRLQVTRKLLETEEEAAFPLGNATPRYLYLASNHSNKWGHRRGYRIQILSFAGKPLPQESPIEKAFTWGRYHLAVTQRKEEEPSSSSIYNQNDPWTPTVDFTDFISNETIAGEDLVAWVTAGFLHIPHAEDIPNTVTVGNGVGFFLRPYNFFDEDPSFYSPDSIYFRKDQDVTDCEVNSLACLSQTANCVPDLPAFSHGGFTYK
Outline: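 Enzyme source is a rat lung homogenate: tissue homogenized 1:20 (w/v) in 10 mM potassium phosphate pH 7.8, then spun at 10000g for 10 min at 4 °C. Reaction stopped with citric acid, toluene/ethyl acetate extract counted by scintillation. IC50 taken from background-corrected dose-response curves (10^-3 to 10^-10 M).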

[2] = Cmax in Sprague-Dawley rat at 5 mg/kg, po; type: ADME, organism-based; parameters: dose 5 mg/kg, route oral; settings: in vivo
Outline: (§1)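 Single oral dose of 5.0 mg/kg given to cannulated female Sprague Dawley rats, then plasma concentrations followed over time. Parameters come from noncompartmental analysis and are reported as mean ± SD (n = 3).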

[3] = target: T2, Amine oxidase [flavin-containing] B (Homo sapiens, UniProt P27338); assay: Inhibition of recombinant human MAO-B
T2 sequence (P27338 whole entry): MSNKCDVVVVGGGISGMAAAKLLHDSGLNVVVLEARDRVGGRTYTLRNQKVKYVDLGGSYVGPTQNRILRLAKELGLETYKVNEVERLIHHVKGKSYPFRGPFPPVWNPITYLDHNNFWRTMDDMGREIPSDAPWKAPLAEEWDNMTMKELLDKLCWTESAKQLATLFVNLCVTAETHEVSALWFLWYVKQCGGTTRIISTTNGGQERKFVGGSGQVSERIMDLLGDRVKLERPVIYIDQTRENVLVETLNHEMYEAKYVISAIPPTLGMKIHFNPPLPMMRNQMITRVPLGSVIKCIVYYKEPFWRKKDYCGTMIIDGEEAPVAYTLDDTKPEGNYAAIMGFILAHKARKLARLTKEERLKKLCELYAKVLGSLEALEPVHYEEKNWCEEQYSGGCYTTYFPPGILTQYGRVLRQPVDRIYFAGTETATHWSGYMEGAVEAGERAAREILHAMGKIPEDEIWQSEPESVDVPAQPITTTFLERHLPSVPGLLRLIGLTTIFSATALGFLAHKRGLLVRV

[4] = target: T3, Amine oxidase [flavin-containing] A (Homo sapiens, UniProt P21397); assay: Inhibition of recombinant human MAO-A
T3 sequence (P21397 whole entry): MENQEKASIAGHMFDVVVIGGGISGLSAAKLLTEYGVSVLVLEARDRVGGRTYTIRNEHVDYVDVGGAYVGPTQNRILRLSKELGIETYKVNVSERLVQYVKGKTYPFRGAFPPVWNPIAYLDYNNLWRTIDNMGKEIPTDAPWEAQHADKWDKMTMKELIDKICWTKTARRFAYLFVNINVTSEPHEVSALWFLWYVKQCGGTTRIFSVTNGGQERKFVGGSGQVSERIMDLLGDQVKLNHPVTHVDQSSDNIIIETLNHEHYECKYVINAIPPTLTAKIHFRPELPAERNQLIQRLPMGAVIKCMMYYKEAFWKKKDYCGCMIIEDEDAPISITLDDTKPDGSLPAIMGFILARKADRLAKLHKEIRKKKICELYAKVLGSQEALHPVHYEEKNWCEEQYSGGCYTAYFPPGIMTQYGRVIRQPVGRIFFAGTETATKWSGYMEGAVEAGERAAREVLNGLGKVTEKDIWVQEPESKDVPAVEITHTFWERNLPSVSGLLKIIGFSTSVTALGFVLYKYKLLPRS
Outline: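 Recombinant human MAO-A measured with a coupled colorimetric assay. IC50 fitted from inhibition curves over 10^-3 to 10^-10 M inhibitor.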

[5] = AUC in Sprague-Dawley rat at 5 mg/kg, po; type: ADME, organism-based; parameters: dose 5 mg/kg, route oral; settings: plasma; outline: as §1
[6] = Tmax in Sprague-Dawley rat at 5 mg/kg, po; type: ADME, organism-based; parameters: dose 5 mg/kg, route oral; settings: in vivo; outline: as §1
[7] = AUC (infinity) in Sprague-Dawley rat at 5 mg/kg, po; type: ADME, organism-based; parameters: time infinity, dose 5 mg/kg, route oral; settings: plasma; outline: as §1
[8] = Half life in Sprague-Dawley rat at 5 mg/kg, po; type: ADME, organism-based; parameters: dose 5 mg/kg, route oral; settings: in vivo; outline: as §1

Structure (SMILES) | IC50 [1] [nM] | further results
NNC/C(=C/F)c1ccccc1 | 5 | –
C=C(CNNCc1ccccc1)c1ccc(F)cc1 | > 1000 | –
C=C(CN(C)N)c1ccc(F)cc1 | 240 | –
C=C(CN(N)Cc1ccccc1)c1ccc(F)cc1 | > 1000 | –
C=C(CN(N)C(C)C)c1ccc(F)cc1 | 420 | –
C=C(CNN)c1ccccc1.Cl | 2 | Cmax [2]: 366 ng/mL; IC50 [3]: 71 µM; IC50 [4]: 1300 nM; AUC [5]: 1340 ng·h/mL; Tmax [6]: 30 min; AUC(0-inf) [7]: 3310 ng·h/mL; half-life [8]: 677 min
C=C(CNN)c1ccc(Cl)cc1 | 3 | –
C=C(CNN)c1ccccc1C | 4 | IC50 [3]: 90 µM; IC50 [4]: 2000 nM

The next lines start with results.

IC50 [1] [nM] | Structure (SMILES) | further results
1.7 | C=C(CNNC)c1ccc(F)cc1 | –
630 | C=C(CN(N)CC)c1ccc(F)cc1 | –
2.3 | C=C(CNNCC)c1ccc(F)cc1 | –
> 1000 | C=C(CNNC(C)C)c1ccc(F)cc1 | –
6.1 | C=C(CNN)c1ccc(F)cc1 | IC50 [4]: 6000 nM
